The source made the active and inactive calls. The calls are words filed in the database; no cut-off is given here.
Legend:
Format in all cases: functional
[1] = test system: Keratinocyte; test: Effect on antiinflammatory related gene expression in diabetic adult human primary keratinocytes assessed as NFKBIA mRNA levels at 9.81 uM after 6 hrs by qPCR analysis
Procedure, shortened: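 Primary keratinocytes from nondiabetic young and adult and diabetic adult donors; 400 000 cells per sample, 6 h exposure at 1.96 or 9.81 μM. RNA extracted and read on a high-throughput qPCR chip. Results are fold change versus 0.1% DMSO solvent control from 5−7 independent experiments over two donors per group, SD, one-way ANOVA with Bonferroni post-test.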

[2] = test system: Keratinocyte; test: Effect on pro-inflammatory related gene expression in non-diabetic young human primary keratinocytes assessed as IL1B mRNA levels at 9.81 uM after 6 hrs by qPCR analysis
[3] = test system: Keratinocyte; test: Effect on chemokines related gene expression in diabetic adult human primary keratinocytes assessed as CXCL10 mRNA levels at 1.96 uM after 6 hrs by qPCR analysis
[4] = test system: Fibroblast; test: Effect on growth factors related gene expression in non-diabetic young human primary fibroblasts assessed as FGF2 mRNA levels at 1.96 uM after 6 hrs by qPCR analysis
Procedure, shortened: (§1)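 Primary human dermal fibroblasts (young or adult nondiabetic, adult diabetic donor) were treated for 6 h against a 0.1% DMSO solvent control. RNA from 320 000 cells per sample was measured by Fluidigm Biomark high-throughput qPCR. Values are fold change relative to solvent control, from four independent experiments, with SD. One-way ANOVA with Bonferroni post-test was applied.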

[5] = test system: Fibroblast; test: Effect on pro-inflammatory related gene expression in non-diabetic young human primary fibroblasts assessed as IL1B mRNA levels at 1.96 uM after 6 hrs by qPCR analysis
[6] = test system: Fibroblast; test: Effect on growth factor related gene expression in non-diabetic adult human primary fibroblasts assessed as VEGFA mRNA levels at 9.81 uM after 6 hrs by qPCR analysis; procedure, shortened: as §1
[7] = test system: Keratinocyte; test: Effect on growth factor related gene expression in diabetic adult human primary keratinocytes assessed as PDGFB mRNA levels at 1.96 uM after 6 hrs by qPCR analysis
Procedure, shortened: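 Primary human keratinocytes (nondiabetic young or adult, diabetic adult donors) were exposed to compound for 6 h, with 0.1% DMSO as solvent control. Total RNA came from 400 000 cells per sample and was assayed on a Fluidigm Biomark high-throughput qPCR chip. Results are fold change vs solvent control, from 2−4 independent experiments on two donors per group, with SD. Groups were compared by one-way ANOVA with Bonferroni post-test.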

[8] = test system: Fibroblast; test: Effect on growth factor related gene expression in diabetic adult human primary fibroblasts assessed as VEGFA mRNA levels at 1.96 uM after 6 hrs by qPCR analysis; procedure, shortened: as §1
[9] = Upregulation of wound healing activity related GM-CSF protein levels in non-diabetic adult human primary keratinocytes at 1.96 uM after 24 hrs by bead-based suspension array analysis; settings: Keratinocyte
[10] = test system: Keratinocyte; test: Effect on cellular connection related gene expression in non-diabetic adult human primary keratinocytes assessed as CLDN4 mRNA levels at 9.81 uM after 6 hrs by qPCR analysis

SMILES: C=C(C)[C@@H]1CC[C@]2(CO)CC[C@]3(C)[C@H](CC[C@@H]4[C@@]5(C)CC[C@H](O)C(C)(C)[C@@H]5CC[C@]43C)[C@@H]12 [BETULIN]
- fold change (FC) [1]: 2
- fold change (FC) [2]: 0.9
- fold change (FC) [3]: 6
- fold change (FC) [4]: 1.7
- fold change (FC) [5]: 3.3
- fold change (FC) [6]: 2
- fold change (FC) [7]: 1
- fold change (FC) [8]: 2.4
- Activity [9]: Active
- fold change (FC) [10]: 1.5
